From ChEMBL document CHEMBL4715787, “Radiofluorinated N-Octanoyl Dopamine ([F]F-NOD) as a Tool To Study Tissue Distribution and Elimination of NOD in Vitro and in Vivo” (J Med Chem, 2016)
The source made the active and inactive calls. No cut-off for these calls is given here.

Assays:
[1] = test system: HUVEC; assay: Antiinflammatory activity in HUVEC assessed as inhibition of TNFalpha-stimulated VCAM1 expression at higher concentration measured after overnight incubation by Western blot analysis; assay type: functional, cell-based; details: Homo sapiens
Procedure, shortened: (§1)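 Primary HUVEC (from fresh umbilical cord, endothelial growth medium with 2% FBS, used at 80–90% confluence) treated with compound; VCAM-1 read-out under TNFα stimulation. Lysates in Triton/deoxycholate buffer; 15 µg protein resolved on 10% SDS-PAGE, semidry-blotted to PVDF, probed overnight at 4 °C for VCAM-1 or HO-1, visualized by ECL. Blots stripped and reprobed for β-actin as loading control.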

[2] = target: T1, Nuclear factor erythroid 2-related factor 2 (Homo sapiens) (UniProt Q16236); assay: Activation of NRF2 in HUVEC assessed as induction of HO1 expression at higher concentration measured after overnight incubation by Western blot analysis; assay type: tissue-based; details: filed as activator; procedure, shortened: as §1
T1 sequence (whole entry): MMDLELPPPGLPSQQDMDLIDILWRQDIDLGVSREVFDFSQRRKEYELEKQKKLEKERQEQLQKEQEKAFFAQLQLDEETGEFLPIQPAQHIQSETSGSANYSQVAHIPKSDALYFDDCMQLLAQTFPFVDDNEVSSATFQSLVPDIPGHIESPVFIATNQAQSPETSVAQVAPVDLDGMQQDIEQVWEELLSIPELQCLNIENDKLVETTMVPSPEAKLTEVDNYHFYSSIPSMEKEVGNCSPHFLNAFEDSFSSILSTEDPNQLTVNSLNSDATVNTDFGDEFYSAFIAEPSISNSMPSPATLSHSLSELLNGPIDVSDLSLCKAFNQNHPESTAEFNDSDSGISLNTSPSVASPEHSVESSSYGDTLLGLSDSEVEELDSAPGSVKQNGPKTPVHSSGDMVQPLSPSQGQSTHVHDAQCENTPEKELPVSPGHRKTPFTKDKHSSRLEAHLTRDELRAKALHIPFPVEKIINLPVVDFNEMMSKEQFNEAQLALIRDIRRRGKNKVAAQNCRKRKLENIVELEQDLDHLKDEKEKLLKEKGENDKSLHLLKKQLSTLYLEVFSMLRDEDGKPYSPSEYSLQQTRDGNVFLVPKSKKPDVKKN

[3] = target: Transient receptor potential cation channel subfamily V member 1 (Rattus norvegicus) (UniProt O35433); assay: (§2) Activation of rat TRPV1 transfected in HEK293 cells assessed as increase in calcium influx in presence of capsaicin by FURA-2-AM dye based fluorescence assay; assay type: cell-based; details: filed as activator
Transient receptor potential cation channel subfamily V member 1 (Rattus norvegicus), sequence (O35433 whole entry): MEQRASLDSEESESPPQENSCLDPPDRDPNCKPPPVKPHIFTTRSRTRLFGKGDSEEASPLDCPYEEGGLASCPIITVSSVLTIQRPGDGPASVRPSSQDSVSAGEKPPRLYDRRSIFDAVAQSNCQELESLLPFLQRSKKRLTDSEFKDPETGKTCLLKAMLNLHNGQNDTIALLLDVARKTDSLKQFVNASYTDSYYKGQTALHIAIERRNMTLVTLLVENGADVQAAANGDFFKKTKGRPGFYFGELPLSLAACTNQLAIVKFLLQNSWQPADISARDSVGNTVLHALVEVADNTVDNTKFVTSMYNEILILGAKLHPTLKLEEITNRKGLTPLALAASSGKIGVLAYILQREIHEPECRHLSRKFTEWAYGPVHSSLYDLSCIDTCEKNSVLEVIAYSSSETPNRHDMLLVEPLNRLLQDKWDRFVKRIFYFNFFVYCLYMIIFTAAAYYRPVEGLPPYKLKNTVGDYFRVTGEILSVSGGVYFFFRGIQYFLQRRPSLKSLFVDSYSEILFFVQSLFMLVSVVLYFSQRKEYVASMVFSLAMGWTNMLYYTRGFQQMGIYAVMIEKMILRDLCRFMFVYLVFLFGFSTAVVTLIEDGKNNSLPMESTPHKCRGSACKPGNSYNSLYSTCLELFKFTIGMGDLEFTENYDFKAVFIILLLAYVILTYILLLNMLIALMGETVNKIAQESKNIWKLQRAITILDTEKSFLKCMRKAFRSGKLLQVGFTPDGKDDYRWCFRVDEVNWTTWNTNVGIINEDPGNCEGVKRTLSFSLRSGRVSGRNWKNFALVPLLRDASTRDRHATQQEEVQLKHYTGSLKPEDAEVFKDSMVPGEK
Procedure, shortened: (§3)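 HEK293 transiently transfected with rat TRPV1, imaged 48 h later in HEPES-buffered extracellular solution (1.8 mM CaCl2) after 1 µM FURA-2AM loading. 340/380 nm excitation ratio at 510 nm, sampled at 0.5 Hz. Compound applied at several concentrations, then 10 µM capsaicin after washout to mark transfected cells. Peak minus baseline; each coverslip one experiment, n = 3–13; two-way ANOVA.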

[4] = target: Transient receptor potential cation channel subfamily V member 1 (Rattus norvegicus, UniProt O35433); assay: as §2; assay type: cell-based; procedure, shortened: as §3
Transient receptor potential cation channel subfamily V member 1, sequence (O35433 whole entry): as above

[5] = target: T1, Nuclear factor erythroid 2-related factor 2 (Homo sapiens); assay: Activation of NRF2 in HUVEC assessed as induction of HO1 expression at lower concentration measured after overnight incubation by Western blot analysis; assay type: tissue-based; procedure, shortened: as §1
[6] = Redox activity of compound assessed as quenching of luminescence by horseradish peroxidase coupled luminol assay; assay type: physicochemical
Procedure, shortened: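 Peroxidase-luminol chemiluminescence: serial dilutions in water added to mix of 2.5 mM luminol, 0.9 mM p-coumaric acid and H2O2, with HRP; quenching read immediately on a plate reader. Expressed relative to compound-free control; at least three independent measurements per concentration; EC50 from concentration–response; ANOVA with LSD post-hoc.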

[7] = test system: HUVEC; assay: Protection against cold inflicted injury in HUVEC assessed as 25 to 100 uM pretreated for 2 hrs followed by washout and subsequent incubation for 20 hrs at 4 degC by LDH assay; assay type: functional, cell-based; details: Homo sapiens, dose 25-100 µM
[8] = test system: HUVEC; assay: Antiinflammatory activity in HUVEC assessed as inhibition of TNFalpha-stimulated VCAM1 expression at lower concentration measured after overnight incubation by Western blot analysis; assay type: functional, cell-based; details: Homo sapiens; procedure, shortened: as §1
[9] = target: T2, Catechol O-methyltransferase (Homo sapiens, UniProt P21964); assay: Substrate activity at COMT (unknown origin) assessed as N-(2-Fluoro-4,5-dimethoxyphenethyl)octanamide formation in presence of cofactor SAM at 180 mins by HPLC analysis; assay type: ADME; details: 3 h
T2 sequence (P21964 whole entry): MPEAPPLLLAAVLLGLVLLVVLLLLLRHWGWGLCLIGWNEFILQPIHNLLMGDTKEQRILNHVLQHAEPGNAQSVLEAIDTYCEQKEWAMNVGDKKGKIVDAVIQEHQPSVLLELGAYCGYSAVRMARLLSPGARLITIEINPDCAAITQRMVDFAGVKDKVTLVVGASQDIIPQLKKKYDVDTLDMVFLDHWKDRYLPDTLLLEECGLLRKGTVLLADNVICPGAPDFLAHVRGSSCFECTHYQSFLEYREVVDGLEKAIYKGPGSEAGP
Procedure, shortened: (§4)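 COMT reaction for lipophilic substrates: Tris buffer pH 8.0 with MgCl2 and dithiothreitol, 10 µL Tween20, 300 nmol SAM, 300 nmol substrate (from 100 mM ethanol stock), 75 units COMT in 1% BSA, 37 °C for 2–4 h. Cooled on ice, centrifuged, CHCl3-extracted, residue in 1:1 MeCN/water analysed by HPLC against methylated references.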

[10] = target: T2, Catechol O-methyltransferase; assay: Substrate activity at COMT (unknown origin) assessed as N-(4-Hydroxy-3-methoxyphenethyl)octanamide formation in presence of cofactor SAM at 180 mins by HPLC analysis; assay type: ADME; details: 3 h; procedure, shortened: as §4
[11] = Drug distribution in Lewis rat bladder assessed as standard uptake value at 4.8 to 13.2 MBq measured after 120 mins; assay type: ADME, tissue-based, Urinary bladder; details: in vivo, 2 h, dose 4.8-13.2 MBq
[12] = Drug accumulation in Lewis rat bone at 4.8 to 13.2 MBq measured after 60 mins by PET imaging analysis; assay type: ADME, tissue-based, Bone element; details: in vivo, 1 h, dose 4.8-13.2 MBq
[13] = Lipophilicity, log D of compound in n-octanol and phosphate buffered saline at pH 7.5 by shake flask method; assay type: physicochemical
Procedure, shortened: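 Shake-flask partition of the 18F tracer between n-octanol and PBS at pH 7.5, following OECD guideline; n = 3.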

[14] = Drug uptake in human HUVEC lysate extracts assessed as retention time incubated for 120 mins by HPLC analysis; assay type: ADME, subcellular; details: 2 h
Procedure, shortened: (§5)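 HUVEC incubated with ~450 kBq 18F tracer per well in 1 mL medium at 37 °C, normal atmosphere, for up to 120 min. Supernatant collected, cells washed 3× with PBS, lysed and scraped for gamma counting; associated activity expressed as % of applied dose. Lysate extracts analysed by radio-HPLC; three independent experiments, mean ± SD.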

[15] = Metabolic stability of compound in rat plasma assessed as compound recovery rate measured after 120 mins by radio-HPLC analysis; assay type: ADME, cell-free; details: read-out: Drug recovery
Procedure, shortened: (§6)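 18F tracer in PBS/3% EtOH (100 µL) shaken with rat plasma (200 µL) at 37 °C for 120 min. Samples at 30, 60, 120 min deproteinized with equal volume acetonitrile at 0 °C; supernatant analysed by radio-TLC and radio-HPLC for radiochemical purity and recovery.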

[16] = Drug distribution in Lewis rat bladder at 4.8 to 13.2 MBq measured within 30 mins by PET imaging; assay type: ADME, tissue-based, Urinary bladder; details: in vivo, 0.5 h, dose 4.8-13.2 MBq
[17] = Drug distribution in Lewis rat bone assessed as standard uptake value at 4.8 to 13.2 MBq measured after 120 mins; assay type: ADME, tissue-based, Bone element; details: in vivo, 2 h, dose 4.8-13.2 MBq
[18] = Metabolic stability of compound in rat plasma assessed as radiochemical purity measured after 120 mins by radio-HPLC analysis; assay type: ADME, cell-free; details: read-out: Stabilty; procedure, shortened: as §6
[19] = Drug distribution in Lewis rat kidney assessed as standard uptake value at 4.8 to 13.2 MBq observed between 5 to 10 mins by PET imaging analysis; assay type: ADME, tissue-based; details: in vivo, dose lower 4.8 MBq, time lower 5 min, dose upper 13.2 MBq, time upper 10 min
[20] = Drug transport in HUVEC assessed as cell association incubated for 120 mins by HPLC analysis; assay type: ADME, tissue-based; details: human, 2 h, in the assay text read “by gamma counting” for “by HPLC analysis”; procedure, shortened: as §5
[21] = Drug distribution in Lewis rat liver assessed as standard uptake value at 4.8 to 13.2 MBq measured at 8 min by PET imaging analysis; assay type: ADME, tissue-based; details: in vivo, dose 4.8-13.2 MBq

SMILES: CCCCCCCC(=O)NCCc1cc(O)c(O)cc1F
- Activity [1]: Active
- Activity [2]: Active
- Activity [3]: Dose-dependent effect
- EC50 [4]: 45.9 µM
- Activity [5]: inactive
- EC50 [6]: 32.6 µM
- Activity [7]: Active
- Activity [8]: inactive
- Drug metabolism [9]: Metabolite_Detected

SMILES: CCCCCCCC(=O)NCCc1ccc(O)c(O)c1
- Drug metabolism [10]: Metabolite_Detected
- Activity [1]: Active
- Activity [2]: Active
- Activity [3]: Dose-dependent effect
- EC50 [4]: 7.1 µM
- EC50 [6]: 12.1 µM
- Activity [7]: Active

SMILES: CCCCCCCC(=O)NCCc1cc(O)c(O)cc1[18F]
- SUV [11]: 38.5 g/mL
- Drug uptake [12]: Active
- logD [13]: 3.35
- Retention_time [14]: 4.07 min
- remaining at 2 h [15]: 77%
- Drug uptake [16]: Active
- SUV [17]: 9.8 g/mL
- remaining at 2 h [18]: ≥ 98%
- SUV [19]: 8 g/mL
- Drug transport [20]: 0.14 %ID
- SUV [21]: 21 g/mL
